Test results reported in ChEMBL document CHEMBL1136006, “New PET imaging agent for the serotonin transporter: [(18)F]ACF (2-[(2-amino-4-chloro-5-fluorophenyl)thio]-N,N-dimethyl-benzenmethanamine)” (J Med Chem, 2002).

Assays:
Rattus norvegicus [1] = species: Rattus norvegicus; assay: Regional brain distribution of [18F]-ACF radiolabeled compound in rat cerebellum after 240 min; type: ADME, organism-based; details: in vivo, 4 h
Method in brief: (§1)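 Rats (three per group) under ether anesthesia got 30 μCi tracer in 0.2 mL saline into the femoral vein and were killed by cardiac excision at the stated time. Cortex, striatum, hippocampus, cerebellum, hypothalamus and the rest of brain were dissected, weighed and gamma counted. %dose/g was taken against counts of a diluted initial dose. Regional ratios are each region's %dose/g over cerebellum's. Mean ± SD.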

Rattus norvegicus [2] = species: Rattus norvegicus; assay: Organ distribution of [18F]ACF radiolabeled compound in rat bone after 120 min; type: ADME, organism-based, Bone element; details: in vivo, 2 h
Method in brief: (§2)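 Rats, three per time point, under ether anesthesia; 30 μCi tracer in 0.2 mL saline injected into femoral vein. Sacrificed by cardiac excision under ether at 2, 30, 60, 120 or 240 min. Organs removed, weighed and counted; % dose/organ calculated against counts of 1% of initial dose counted at the same time. Average of three rats ± SD.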

Rattus norvegicus [3] = assay: Effect of pretreatment with nisoxatine with a dose of 2 mg/kg (i.v.) on specific binding of [18F]ACF in rat brain cortex; type: ADME, organism-based; set-up: dose 2 mg/kg, route intravenous; details: in vivo, iv
Method in brief: (§3)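 Rats pretreated iv with drug (2 mg/kg) or saline 5 min before iv [18F]ACF (50 μCi). Sacrificed 1 h after tracer. Brain regions were dissected, weighed and counted, and % dose/g was calculated against a diluted initial dose. Drug-treated rats were compared with saline controls by ANOVA/Dunnett's test (p<0.05). Three rats per point, average ± SD.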

Rattus norvegicus [4] = species: Rattus norvegicus; assay: Organ distribution of [18F]ACF radiolabeled compound in rat blood after 60 min; type: ADME, organism-based; details: in vivo, 1 h; method in brief: as §2
Rattus norvegicus [5] = assay: Ratio of effect of pretreatment with (+)-McN5652 with a dose of 2 mg/kg (i.v.) on specific binding of [18F]ACF in rat brain cerebellum to that of cerebellum; type: ADME, organism-based; set-up: dose 2 mg/kg, route intravenous; details: in vivo, iv
Method in brief: (§4)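 Rats (three per point) pretreated iv with competing drug at 2 mg/kg or saline (control) 5 min before iv [18F]ACF (50 μCi). At 1 h post tracer, brain regions (cortex, striatum, hippocampus, cerebellum, hypothalamus, remainder) dissected, weighed, counted as % dose/g and expressed as ratio to cerebellum. Average ± SD; ANOVA with Dunnett's test vs saline controls, p < 0.05.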

Rattus norvegicus [6] = assay: Effect of pretreatment with (+)-McN5652 with a dose of 2 mg/kg (i.v.) on specific binding of [18F]ACF in rat brain hypothalamus; type: ADME, organism-based; set-up: dose 2 mg/kg, route intravenous; details: in vivo, iv; method in brief: as §3
Rattus norvegicus [7] = species: Rattus norvegicus; assay: Regional brain distribution of [18F]-ACF radiolabeled compound in rat hypothalamus after 120 min; type: ADME, organism-based; details: in vivo, 2 h; method in brief: as §1
Rattus norvegicus [8] = assay: Effect of pretreatment with methylphenidate with a dose of 2 mg/kg (i.v.) on specific binding of [18F]ACF in rat brain cerebellum; dose/g; type: ADME, organism-based; set-up: dose 2 mg/kg, route intravenous; details: in vivo, iv; method in brief: as §3
Rattus norvegicus [9] = species: Rattus norvegicus; assay: Organ distribution of [18F]ACF radiolabeled compound in rat brain after 120 min; type: ADME, organism-based; details: in vivo, 2 h; method in brief: as §2
Rattus norvegicus [10] = species: Rattus norvegicus; assay: Organ distribution of [18F]ACF radiolabeled compound in rat kidney after 120 min; type: ADME, organism-based; details: in vivo, 2 h; method in brief: as §2
Rattus norvegicus [11] = species: Rattus norvegicus; assay: Organ distribution of [18F]ACF radiolabeled compound in rat brain after 2 min; type: ADME, organism-based; details: in vivo; method in brief: as §2
Rattus norvegicus [12] = assay: Ratio of effect of pretreatment with nisoxatine with a dose of 2 mg/kg (i.v.) on specific binding of [18F]ACF in rat brain hypothalamus to that of cerebellum; type: ADME, organism-based; set-up: dose 2 mg/kg, route intravenous; details: in vivo, iv; method in brief: as §4
Rattus norvegicus [13] = species: Rattus norvegicus; assay: Organ distribution of [18F]-ACF radiolabeled compound in rat kidney after 240 min; type: ADME, organism-based; details: in vivo, 4 h
Method in brief: (§5)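 Under ether anesthesia, 30 μCi no-carrier-added tracer in 0.2 mL saline injected into the femoral vein. Rats killed by cardiac excision at the stated time. Organs were removed, weighed and counted; % dose/organ was calculated against counts of a 1% initial-dose standard. Three rats per time, average ± SD.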

Rattus norvegicus [14] = assay: Ratio of effect of pretreatment with nisoxatine with a dose of 2 mg/kg (i.v.) on specific binding of [18F]ACF in rat brain remainder to that of cerebellum; type: ADME, organism-based; set-up: dose 2 mg/kg, route intravenous; details: in vivo, iv; method in brief: as §4
Rattus norvegicus [15] = species: Rattus norvegicus; assay: Organ distribution of [18F]ACF radiolabeled compound in rat blood after 2 min; type: ADME, organism-based; details: in vivo; method in brief: as §2
Rattus norvegicus [16] = species: Rattus norvegicus; assay: Ratio of regional brain distribution of [18F]-ACF radiolabeled compound in rat striatum to that of cerebellum after 120 min; type: ADME, organism-based; details: in vivo, 2 h; method in brief: as §1
Rattus norvegicus [17] = assay: Effect of pretreatment with (+)-McN5652 with a dose of 2 mg/kg (i.v.) on specific binding of [18F]ACF in rat brain cerebellum; type: ADME, organism-based; set-up: dose 2 mg/kg, route intravenous; details: in vivo, iv; method in brief: as §3
Rattus norvegicus [18] = species: Rattus norvegicus; assay: Regional brain distribution of [18F]-ACF radiolabeled compound in rat striatum after 2 min; type: ADME, organism-based; details: in vivo; method in brief: as §1
Rattus norvegicus [19] = species: Rattus norvegicus; assay: Regional brain distribution of [18F]-ACF radiolabeled compound in rat cortex after 2 min; type: ADME, organism-based; details: in vivo; method in brief: as §1
Rattus norvegicus [20] = species: Rattus norvegicus; assay: Organ distribution of [18F]-ACF radiolabeled compound in rat heart after 240 min; type: ADME, organism-based; details: in vivo, 4 h; method in brief: as §5
Rattus norvegicus [21] = species: Rattus norvegicus; assay: Organ distribution of [18F]-ACF radiolabeled compound in rat skin after 60 min; type: ADME, organism-based; details: in vivo, 1 h; method in brief: as §5
Rattus norvegicus [22] = assay: Ratio of effect of pretreatment with nisoxatine with a dose of 2 mg/kg (i.v.) on specific binding of [18F]ACF in rat brain cortex to that of cerebellum; type: ADME, organism-based; set-up: dose 2 mg/kg, route intravenous; details: in vivo, iv; method in brief: as §4
Rattus norvegicus [23] = species: Rattus norvegicus; assay: Ratio of regional brain distribution of [18F]-ACF radiolabeled compound in rat remainder to that of cerebellum after 120 min; type: ADME, organism-based; details: in vivo, 2 h; method in brief: as §1
Rattus norvegicus [24] = species: Rattus norvegicus; assay: Organ distribution of [18F]-ACF radiolabeled compound in rat brain after 60 min; type: ADME, organism-based; details: in vivo, 1 h; method in brief: as §5
Rattus norvegicus [25] = species: Rattus norvegicus; assay: Regional brain distribution of [18F]-ACF radiolabeled compound in rat striatum after 240 min; type: ADME, organism-based; details: in vivo, 4 h; method in brief: as §1
Rattus norvegicus [26] = species: Rattus norvegicus; assay: Organ distribution of [18F]-ACF radiolabeled compound in rat muscle after 120 min; type: ADME, organism-based, Muscle tissue; details: in vivo, 2 h; method in brief: as §5
Rattus norvegicus [27] = species: Rattus norvegicus; assay: Organ distribution of [18F]-ACF radiolabeled compound in rat lung after 240 min; type: ADME, organism-based; details: in vivo, 4 h; method in brief: as §5
Rattus norvegicus [28] = species: Rattus norvegicus; assay: Regional brain distribution of [18F]ACF radiolabeled compound in rat striatum after 30 min; type: ADME, organism-based; details: in vivo, 0.5 h
Method in brief: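 Rats, three per group, under ether anaesthesia, given 30 μCi no-carrier-added tracer in 0.2 mL saline into the femoral vein. They were killed at the stated time by cardiac excision under ether. Striatum and other brain regions were dissected, weighed and counted. %dose/g was calculated against counts of 1% of the injected dose, as mean ± SD of three rats.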

Rattus norvegicus [29] = assay: Effect of pretreatment with nisoxatine with a dose of 2 mg/kg (i.v.) on specific binding of [18F]ACF in rat brain hypothalamus; type: ADME, organism-based; set-up: dose 2 mg/kg, route intravenous; details: in vivo, iv; method in brief: as §3
Rattus norvegicus [30] = assay: Ratio of effect of pretreatment with nisoxatine with a dose of 2 mg/kg (i.v.) on specific binding of [18F]ACF in rat brain striatum to that of cerebellum; type: ADME, organism-based; set-up: dose 2 mg/kg, route intravenous; details: in vivo, iv; method in brief: as §4
Rattus norvegicus [31] = species: Rattus norvegicus; assay: Organ distribution of [18F]-ACF radiolabeled compound in rat muscle after 30 min; type: ADME, organism-based, Muscle tissue; details: in vivo, 0.5 h; method in brief: as §5
Rattus norvegicus [32] = species: Rattus norvegicus; assay: Organ distribution of [18F]-ACF radiolabeled compound in rat bone after 30 min; type: ADME, organism-based, Bone element; details: in vivo, 0.5 h; method in brief: as §5
Rattus norvegicus [33] = assay: Effect of pretreatment with (+)-McN5652 with a dose of 2 mg/kg (i.v.) on specific binding of [18F]ACF in rat brain cortex; type: ADME, organism-based; set-up: dose 2 mg/kg, route intravenous; details: in vivo, iv; method in brief: as §3
Rattus norvegicus [34] = species: Rattus norvegicus; assay: Organ distribution of [18F]ACF radiolabeled compound in rat bone after 60 min; type: ADME, organism-based, Bone element; details: in vivo, 1 h; method in brief: as §2
Rattus norvegicus [35] = species: Rattus norvegicus; assay: Regional brain distribution of [18F]ACF radiolabeled compound in rat cortex after 60 min; type: ADME, organism-based; details: in vivo, 1 h; method in brief: as §1
Rattus norvegicus [36] = assay: Ratio of effect of pretreatment with (+)-McN5652 with a dose of 2 mg/kg (i.v.) on specific binding of [18F]ACF in rat brain cortex to that of cerebellum; type: ADME, organism-based; set-up: dose 2 mg/kg, route intravenous; details: in vivo, iv; method in brief: as §4

`CN(C)Cc1ccccc1Sc1cc(F)c(Cl)cc1N` gave a Dose/g (Rattus norvegicus [1]) of 0.02%, a Dose/g (Rattus norvegicus [2]) of 0.28 % dose/organ and a Dose/g (Rattus norvegicus [3]) of 0.37%. It also gave a Dose/g (Rattus norvegicus [4]) of 4.65%, a Ratio (Rattus norvegicus [5]) of 1 and a Dose/g (Rattus norvegicus [6]) of 0.24%. It also gave a Dose/g (Rattus norvegicus [7]) of 0.17%, a Dose/g (Rattus norvegicus [8]) of 0.17% and a Dose/g (Rattus norvegicus [9]) of 0.21 % dose/organ. It also gave a Dose/g (Rattus norvegicus [10]) of 0.78 % dose/organ, a Dose/g (Rattus norvegicus [11]) of 3.27 % dose/organ and a Ratio (Rattus norvegicus [12]) of 2.89. For the same molecule, the Dose/g (Rattus norvegicus [13]) was 0.51 % dose/organ, the Ratio (Rattus norvegicus [14]) was 2.17 and the Dose/g (Rattus norvegicus [15]) was 6.56 % dose/organ. It also gave a Ratio (Rattus norvegicus [16]) of 2.97, a Dose/g (Rattus norvegicus [17]) of 0.17% and a Dose/g (Rattus norvegicus [18]) of 1.78%. The Dose/g (Rattus norvegicus [19]) was 2.31%, the Dose/g (Rattus norvegicus [20]) was 0.04 % dose/organ and the Dose/g (Rattus norvegicus [21]) was 5.97 % dose/organ. The Ratio (Rattus norvegicus [22]) was 1.94, the Ratio (Rattus norvegicus [23]) was 2.34 and the Dose/g (Rattus norvegicus [24]) was 0.69 % dose/organ. The Dose/g (Rattus norvegicus [25]) was 0.05%, the Dose/g (Rattus norvegicus [26]) was 4.02 % dose/organ and the Dose/g (Rattus norvegicus [27]) was 0.15 % dose/organ. For the same molecule, the Dose/g (Rattus norvegicus [28]) was 0.76%, the Dose/g (Rattus norvegicus [29]) was 0.55% and the Ratio (Rattus norvegicus [30]) was 2.5. It also gave a Dose/g (Rattus norvegicus [31]) of 10.7 % dose/organ, a Dose/g (Rattus norvegicus [32]) of 0.04 % dose/organ and a Dose/g (Rattus norvegicus [33]) of 0.24%. It also gave a Dose/g (Rattus norvegicus [34]) of 0.08 % dose/organ, a Dose/g (Rattus norvegicus [35]) of 0.33% and a Ratio (Rattus norvegicus [36]) of 1.43.
